Experimental data from ChEMBL document CHEMBL3576829, “Design, synthesis and evaluation of scutellarein-O-alkylamines as multifunctional agents for the treatment of Alzheimer's disease” (Eur J Med Chem, 2015).

Tests used:
[1] = Inhibition of BuChE in rat serum using butyrylthiocholine iodide as substrate after 15 mins by Ellman's method; conditions: 0.25 h
Outline: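 Rat serum (25%, 10 µL) in 100 µL with 1 mmol/L butyrylthiocholine iodide stock, pH 7.4 phosphate buffer and graded inhibitor levels, 37°C for 15 min; DTNB (0.2%) then added and absorbance read at 405 nm.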

Acetylcholinesterase [2] = target: T1, Acetylcholinesterase (Rattus norvegicus, UniProt P37136); test: Inhibition of AChE in rat cortex using acetylthiocholine iodide as substrate after 15 mins by Ellman's method
T1 sequence (P37136 whole entry): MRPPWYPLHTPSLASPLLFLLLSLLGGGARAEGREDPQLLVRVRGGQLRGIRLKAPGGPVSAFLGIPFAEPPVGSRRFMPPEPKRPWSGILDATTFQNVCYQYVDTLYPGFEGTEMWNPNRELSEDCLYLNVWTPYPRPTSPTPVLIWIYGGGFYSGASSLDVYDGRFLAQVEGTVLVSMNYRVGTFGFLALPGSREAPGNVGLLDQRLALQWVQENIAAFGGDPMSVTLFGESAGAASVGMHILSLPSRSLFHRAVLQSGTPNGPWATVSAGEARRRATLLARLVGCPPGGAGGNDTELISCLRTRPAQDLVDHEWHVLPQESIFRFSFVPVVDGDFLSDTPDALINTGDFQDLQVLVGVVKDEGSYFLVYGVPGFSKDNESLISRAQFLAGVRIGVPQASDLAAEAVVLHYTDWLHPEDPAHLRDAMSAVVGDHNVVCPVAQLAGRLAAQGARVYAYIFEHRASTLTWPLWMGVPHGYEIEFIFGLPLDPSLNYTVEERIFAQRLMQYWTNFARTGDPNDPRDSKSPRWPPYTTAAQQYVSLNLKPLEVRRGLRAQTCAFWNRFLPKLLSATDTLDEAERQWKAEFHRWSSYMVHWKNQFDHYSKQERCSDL

Rattus norvegicus = organism: Rattus norvegicus; test: Selectivity index, ratio of IC50 for rat serum BuChE to IC50 for rat cortex AChE
Acetylcholinesterase [3] = target: Acetylcholinesterase (Electrophorus electricus, UniProt O42275); test: Inhibition of electric eel AChE using acetylthiocholine iodide as substrate after 15 mins by Ellman's method
Sequence of Acetylcholinesterase (Electrophorus electricus, UniProt O42275) (O42275 whole entry): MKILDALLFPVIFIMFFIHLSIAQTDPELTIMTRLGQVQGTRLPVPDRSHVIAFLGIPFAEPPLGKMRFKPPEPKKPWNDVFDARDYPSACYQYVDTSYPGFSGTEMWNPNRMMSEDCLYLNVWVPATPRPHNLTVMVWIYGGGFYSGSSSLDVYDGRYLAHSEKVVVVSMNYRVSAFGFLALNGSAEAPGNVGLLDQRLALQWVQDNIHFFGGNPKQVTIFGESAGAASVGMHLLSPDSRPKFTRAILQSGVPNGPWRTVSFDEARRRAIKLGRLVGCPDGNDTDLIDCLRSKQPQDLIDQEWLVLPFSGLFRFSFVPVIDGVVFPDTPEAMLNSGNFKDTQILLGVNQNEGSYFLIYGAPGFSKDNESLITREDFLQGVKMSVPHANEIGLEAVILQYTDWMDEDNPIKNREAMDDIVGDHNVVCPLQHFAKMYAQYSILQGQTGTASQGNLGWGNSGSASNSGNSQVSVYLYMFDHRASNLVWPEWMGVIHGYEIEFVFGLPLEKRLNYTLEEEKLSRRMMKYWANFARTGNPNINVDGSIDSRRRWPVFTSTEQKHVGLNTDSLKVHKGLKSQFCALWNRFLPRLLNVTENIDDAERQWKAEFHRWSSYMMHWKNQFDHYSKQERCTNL

Row | SMILES | IC50 [1] [µM] | IC50 (Acetylcholinesterase [2]) [µM] | Ratio IC50 (Rattus norvegicus) | IC50 (Acetylcholinesterase [3]) [µM]
1 | COc1ccccc1CN(C)CCCCCCOc1ccc(-c2cc(=O)c3c(OC)c(OC)c(OC)cc3o2)cc1 | 96.1 | 0.45 | 214 | 2.23
2 | COc1cc2oc(-c3cccc(OCCCCN4CCN(Cc5ccccc5)CC4)c3)cc(=O)c2c(OC)c1OC | 109 | 4.03 | 27 | 25.3
3 | COc1cc2oc(-c3ccc(OCCCCCCN(C)Cc4ccccc4)cc3)cc(=O)c2c(OC)c1OC | 84.6 | 0.99 | 85.5 | 5.4
4 | COc1ccccc1CN(C)CCCOc1cccc(-c2cc(=O)c3c(OC)c(OC)c(OC)cc3o2)c1 | 75.4 | 0.38 | 198 | 1.59
5 | COc1ccccc1CN(C)CCCCOc1cccc(-c2cc(=O)c3c(OC)c(OC)c(OC)cc3o2)c1 | 85 | 2.61 | 32.6 | 12.2
6 | CCN(CCCCOc1cccc(-c2cc(=O)c3c(OC)c(OC)c(OC)cc3o2)c1)Cc1ccccc1 | 63.4 | 2.35 | 27 | 8.3
7 | COc1ccccc1CN(C)CCCCOc1ccc(-c2cc(=O)c3c(O)c(OC)c(OC)cc3o2)cc1 | > 500 | 3.43 | > 146 | 14.4
8 | CCN(CCCCCCOc1cccc(-c2cc(=O)c3c(O)c(OC)c(OC)cc3o2)c1)Cc1ccccc1OC | 484 | 1.27 | 381 | 0.77
9 | COc1ccccc1CN(C)CCCCCCOc1cccc(-c2cc(=O)c3c(OC)c(OC)c(OC)cc3o2)c1 | 60.7 | 0.96 | 63.2 | 4.5
10 | COc1ccccc1CN(C)CCCCCCOc1ccc(-c2cc(=O)c3c(O)c(OC)c(OC)cc3o2)cc1 | > 500 | 5.07 | > 98.6 | 22.6
11 | CCN(CCOc1cccc(-c2cc(=O)c3c(OC)c(OC)c(OC)cc3o2)c1)Cc1ccccc1 | 79.6 | 3.37 | 23.6 | 3.8
12 | COc1cc2oc(-c3cccc(OCCCN4CCN(Cc5ccccc5)CC4)c3)cc(=O)c2c(OC)c1OC | 149 | 3.12 | 47.7 | 1.59
13 | COc1cc2oc(-c3cccc(OCCN4CCN(C)CC4)c3)cc(=O)c2c(OC)c1OC | > 500 | 8.2 | > 61 | 22.5
14 | COc1ccccc1CN(C)CCCOc1ccc(-c2cc(=O)c3c(O)c(OC)c(OC)cc3o2)cc1 | > 500 | 5 | > 100 | 31.1
15 | O=c1cc(-c2ccc(O)cc2)oc2cc(O)c(O)c(O)c12 [SCUTELLAREIN] | > 500 | > 500 | – | –
16 | CCN(CCCCCCOc1cccc(-c2cc(=O)c3c(OC)c(OC)c(OC)cc3o2)c1)Cc1ccccc1OC | 41.6 | 0.22 | 189 | 1.3
17 | COc1cc2oc(-c3cccc(OCCCCCCN4CCN(Cc5ccccc5)CC4)c3)cc(=O)c2c(OC)c1OC | > 500 | 7.33 | > 68.2 | 21.4
18 | COc1cc2oc(-c3ccc(OCCCN4CCN(Cc5ccccc5)CC4)cc3)cc(=O)c2c(OC)c1OC | > 500 | 1.8 | > 278 | 8.7
19 | CCN(CCCOc1cccc(-c2cc(=O)c3c(OC)c(OC)c(OC)cc3o2)c1)Cc1ccccc1OC | 77.2 | 0.33 | 234 | 1.78
20 | CCN(CCCOc1cccc(-c2cc(=O)c3c(OC)c(OC)c(OC)cc3o2)c1)Cc1ccccc1 | 101 | 5.4 | 18.7 | 20.4

Row | SMILES | IC50 [1] [µM] | IC50 (Acetylcholinesterase [2]) [µM] | Ratio IC50 (Rattus norvegicus) | IC50 (Acetylcholinesterase [3]) [µM]
21 | COc1cc2oc(-c3cccc(OCCCCN4CCN(C)CC4)c3)cc(=O)c2c(OC)c1OC | > 500 | 0.25 | > 2000 | 1.15
22 | COc1cc2oc(-c3cccc(OCCN(C)Cc4ccccc4)c3)cc(=O)c2c(OC)c1OC | 87.9 | 9.2 | 9.6 | 35.7
23 | COc1cc2oc(-c3ccc(OCCCN(C)Cc4ccccc4)cc3)cc(=O)c2c(OC)c1OC | 136 | 2.62 | 51.8 | 11.5
24 | COc1cc2oc(-c3cccc(OCCCN(C)Cc4ccccc4)c3)cc(=O)c2c(OC)c1OC | 117 | 5.17 | 22.7 | 25
25 | COc1cc2oc(-c3cccc(OCCCCN(C)Cc4ccccc4)c3)cc(=O)c2c(OC)c1OC | 90.7 | 4.53 | 20 | 18.4
26 | CCN(CCCOc1ccc(-c2cc(=O)c3c(OC)c(OC)c(OC)cc3o2)cc1)Cc1ccccc1 | 81.3 | 2.04 | 39.9 | 7.3
27 | COc1cc2oc(-c3cccc(OCCCCCCN(C)Cc4ccccc4)c3)cc(=O)c2c(OC)c1OC | 78.7 | 2.13 | 36.9 | 6.13
28 | COc1cc2oc(-c3ccc(OCCCCN4CCN(C)CC4)cc3)cc(=O)c2c(OC)c1OC | 146 | 1.07 | 136 | 5.27
29 | CCN(CCCCOc1cccc(-c2cc(=O)c3c(OC)c(OC)c(OC)cc3o2)c1)Cc1ccccc1OC | 78.3 | 0.8 | 97.9 | 2.37
30 | CCN(CCCOc1cccc(-c2cc(=O)c3c(O)c(OC)c(OC)cc3o2)c1)Cc1ccccc1OC | 240 | 1.58 | 152 | 4.5
31 | COc1cc2oc(-c3ccc(OCCCN4CCN(C)CC4)cc3)cc(=O)c2c(OC)c1OC | > 500 | 8.3 | > 60.2 | 34.7
32 | COc1cc2oc(-c3ccc(OCCCCCCN4CCN(Cc5ccccc5)CC4)cc3)cc(=O)c2c(OC)c1OC | > 500 | 8.07 | > 62 | 26.5
33 | CCN(CCCCOc1cccc(-c2cc(=O)c3c(O)c(OC)c(OC)cc3o2)c1)Cc1ccccc1OC | > 500 | 2.4 | > 208 | 7.97
34 | COc1ccccc1CN(C)CCCOc1ccc(-c2cc(=O)c3c(OC)c(OC)c(OC)cc3o2)cc1 | 108 | 1.76 | 61.1 | 8.6
35 | COc1ccccc1CN(C)CCOc1cccc(-c2cc(=O)c3c(OC)c(OC)c(OC)cc3o2)c1 | 31.4 | 3.22 | 9.8 | 2.49
36 | COc1cc2oc(-c3cccc(OCCN4CCN(Cc5ccccc5)CC4)c3)cc(=O)c2c(OC)c1OC | > 500 | 1.18 | > 424 | 2.91
37 | COc1ccccc1CN(C)CCCOc1cccc(-c2cc(=O)c3c(O)c(OC)c(OC)cc3o2)c1 | 354 | 8.1 | 43.7 | 28.6
38 | CCN(CCCCCCOc1cccc(-c2cc(=O)c3c(OC)c(OC)c(OC)cc3o2)c1)Cc1ccccc1 | 52.1 | 2.03 | 25.7 | 12.2
39 | COc1ccccc1CN(C)CCCCOc1cccc(-c2cc(=O)c3c(O)c(OC)c(OC)cc3o2)c1 | > 500 | 7.73 | > 64.7 | 31
